ChEMBL document CHEMBL1141140, “Antifungal agents. 11. N-substituted derivatives of 1-[(aryl)(4-aryl-1H-pyrrol-3-yl)methyl]-1H-imidazole: synthesis, anti-Candida activity, and QSAR studies” (2005)
In brackets after ≈: the same amount, converted by molar mass.

Key:
Format in all cases: functional
Candida albicans [1] = assay: In vitro concentration causing 50% inhibition of Candida albicans with percentage of resistant strains %R = 0 (MIC > 64 ug/mL) at a range of 0.016-0.5 ug/mL
Candida albicans [2] = assay: In vitro minimal inhibitory concentration against Candida albicans with percentage of resistant strains %R = 0 (MIC > 64 ug/mL) at a range of 0.016-0.5 ug/mL
Candida albicans [3] = assay: In vitro concentration causing 90% inhibition of Candida albicans with percentage of resistant strains %R = 0 (MIC > 64 ug/mL) at a range of 0.016-0.5 ug/mL
Candida albicans [4] = assay: Ratio of the in vitro minimal inhibitory to that of bifonazole against Candida albicans (MIC(compound)/MIC(bifonazole))
Procedure, shortened: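 Broth microdilution per NCCLS M27-A2 against 12 Candida albicans strains (AIDS oropharyngeal, HIV vulvovaginitis isolates, ATCC 24433 and 20891, lab strains 3153 and CA2). Inoculum ~10^4 cells/mL in RPMI 1640, pH 7.0; DMSO stocks 6.4 mg/mL, twofold dilutions 0.016–64 μg/mL; read at 24 h, 28 °C, no visible growth. Mean MIC over strains converted to μmol/mL, divided by bifonazole MIC.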

Candida albicans [5] = assay: In vitro minimal inhibitory concentration against Candida albicans with percentage of resistant strains %R = 50 (MIC > 64 ug/mL) at a range of 2-16 ug/mL
Candida albicans [6] = assay: In vitro concentration causing 90% inhibition of Candida albicans with percentage of resistant strains %R = 50 (MIC > 64 ug/mL) at a range of 2-16 ug/mL
Candida albicans [7] = assay: In vitro concentration causing 50% inhibition of Candida albicans with percentage of resistant strains %R = 50 (MIC > 64 ug/mL) at a range of 2-16 ug/mL
Candida albicans [8] = assay: In vitro concentration causing 50% inhibition of Candida albicans with percentage of resistant strains %R = 33.33 (MIC > 64 ug/mL) at a range of 0.125-2 ug/mL
Candida albicans [9] = assay: In vitro minimal inhibitory concentration against Candida albicans with percentage of resistant strains %R = 33.33 (MIC > 64 ug/mL) at a range of 0.125-2 ug/mL
Candida albicans [10] = assay: In vitro concentration causing 90% inhibition of Candida albicans with percentage of resistant strains %R = 33.33 (MIC > 64 ug/mL) at a range of 0.125-2 ug/mL
Candida albicans [11] = assay: In vitro concentration causing 50% inhibition of Candida albicans with percentage of resistant strains %R = 16.6 (MIC > 64 ug/mL) at a range of 0.5-4 ug/mL
Candida albicans [12] = assay: In vitro concentration causing 90% inhibition of Candida albicans with percentage of resistant strains %R = 16.6 (MIC > 64 ug/mL) at a range of 0.5-4 ug/mL
Candida albicans [13] = assay: In vitro minimal inhibitory concentration against Candida albicans with percentage of resistant strains %R = 16.6 (MIC > 64 ug/mL) at a range of 0.5-4 ug/mL
Candida albicans [14] = assay: In vitro concentration causing 90% inhibition of Candida albicans with percentage of resistant strains %R = 41.6 (MIC > 64 ug/mL) at a range of 0.062-0.125 ug/mL
Candida albicans [15] = assay: In vitro concentration causing 50% inhibition of Candida albicans with percentage of resistant strains %R = 41.6 (MIC > 64 ug/mL) at a range of 0.062-0.125 ug/mL
Candida albicans [16] = assay: In vitro minimal inhibitory concentration against Candida albicans with percentage of resistant strains %R = 41.6 (MIC > 64 ug/mL) at a range of 0.062-0.125 ug/mL

With `Clc1ccc(-c2cn(CC3CC3)cc2C(c2ccccc2)n2ccnc2)cc1` (stereo not given) the MIC50 (Candida albicans [1]) was 0.016 µg/mL (≈ 0.0412 µM), the MIC (Candida albicans [2]) was 0.111 µg/mL (≈ 0.286 µM) and the MIC90 (Candida albicans [3]) was 0.125 µg/mL (≈ 0.322 µM). For the same compound, the Ratio (Candida albicans [4]) was 0.025.

Compound `Clc1ccc(-c2cn(-c3ccccc3)cc2C(c2ccccc2)n2ccnc2)cc1` (stereo not given) has an MIC (Candida albicans [5]) of 7 µg/mL (≈ 17.1 µM), an MIC90 (Candida albicans [6]) of 16 µg/mL (≈ 39 µM) and an MIC50 (Candida albicans [7]) of 4 µg/mL (≈ 9.76 µM). The Ratio (Candida albicans [4]) was 1.5.

`C=CCn1cc(-c2ccc(Cl)cc2)c(C(c2ccccc2)n2ccnc2)c1` (stereo not given) was tested, and the MIC50 (Candida albicans [1]) was 0.016 µg/mL (≈ 0.0428 µM), the MIC (Candida albicans [2]) was 0.082 µg/mL (≈ 0.219 µM) and the MIC90 (Candida albicans [3]) was 0.25 µg/mL (≈ 0.669 µM). For the same compound, the Ratio (Candida albicans [4]) was 0.019.

`CCn1cc(-c2ccc(Cl)c(Cl)c2)c(C(c2ccc(C)cc2)n2ccnc2)c1` (stereo not given) was tested, and the MIC50 (Candida albicans [8]) was 2 µg/mL (≈ 4.87 µM), the MIC (Candida albicans [9]) was 2.18 µg/mL (≈ 5.31 µM) and the MIC90 (Candida albicans [10]) was 2 µg/mL (≈ 4.87 µM). It also gave a Ratio (Candida albicans [4]) of 0.47.

`COC(=O)/C=C/n1cc(-c2ccc(Cl)cc2)c(C(c2ccccc2)n2ccnc2)c1` (stereo not given) was tested, and the MIC50 (Candida albicans [11]) was 2 µg/mL (≈ 4.79 µM), the MIC90 (Candida albicans [12]) was 4 µg/mL (≈ 9.57 µM) and the MIC (Candida albicans [13]) was 1.62 µg/mL (≈ 3.88 µM). It also gave a Ratio (Candida albicans [4]) of 0.34.

With `C=Cn1cc(-c2ccc(Cl)cc2)c(C(c2ccccc2)n2ccnc2)c1` (stereo not given) the MIC50 (Candida albicans [1]) was 0.032 µg/mL (≈ 0.0889 µM), the MIC (Candida albicans [2]) was 0.125 µg/mL (≈ 0.347 µM) and the MIC90 (Candida albicans [3]) was 0.25 µg/mL (≈ 0.695 µM). It also gave a Ratio (Candida albicans [4]) of 0.031.

`Fc1ccc(-n2ccc(C(c3ccc(Cl)cc3)n3ccnc3)c2)cc1` (stereo not given) was tested, and the Ratio (Candida albicans [4]) was 2.7.

Compound `COc1ccc(C(Cc2ccc([N+](=O)[O-])cc2)n2ccnc2)cc1` (stereo not given) has a Ratio (Candida albicans [4]) of 17.

Compound `Cc1ccc(C(c2ccn(-c3ccccc3)c2)n2ccnc2)cc1` (stereo not given) has a Ratio (Candida albicans [4]) of 1.2.

In the case of `COc1ccc(C(Cc2ccccc2F)n2ccnc2)cc1` (stereo not given), the Ratio (Candida albicans [4]) is reported as 49.

`c1ccc(C(c2ccn(-c3ccccc3)c2)n2ccnc2)cc1` (stereo not given) showed a Ratio (Candida albicans [4]) of 2.3.

`COc1ccc(C(Cc2cccc(F)c2)n2ccnc2)cc1` (stereo not given) showed a Ratio (Candida albicans [4]) of 51.

With `Cn1cc(-c2ccccc2)c(C(c2ccc3ccccc3c2)n2ccnc2)c1` (stereo not given) the Ratio (Candida albicans [4]) was 63.

`c1ccc(-c2c[nH]cc2C(c2cccc3ccccc23)n2ccnc2)cc1` (stereo not given) gave a Ratio (Candida albicans [4]) of 1.7.

`COc1ccc(C(Cc2ccc(F)cc2)n2ccnc2)cc1` (stereo not given) was tested, and the Ratio (Candida albicans [4]) was 23.

With `COc1ccc(C(Cc2cccc(Cl)c2)n2ccnc2)cc1` (stereo not given) the Ratio (Candida albicans [4]) was 44.

`COc1ccc(C(Cc2cccc(-n3cccc3)c2)n2ccnc2)cc1` (stereo not given) gave a Ratio (Candida albicans [4]) of 45.

Work on `Cc1ccc(C(c2ccn(-c3ccc(F)cc3)c2)n2ccnc2)cc1` (stereo not given) yielded a Ratio (Candida albicans [4]) of 3.1.

Compound `COc1ccc(C(Cc2ccccc2Cl)n2ccnc2)cc1` (stereo not given) has a Ratio (Candida albicans [4]) of 63.

`Cn1cc(-c2ccccc2)c(C(c2cccc3ccccc23)n2ccnc2)c1` (stereo not given) gave a Ratio (Candida albicans [4]) of 6.

For `COc1ccc(C(Cc2ccccc2[N+](=O)[O-])n2ccnc2)cc1` (stereo not given), the Ratio (Candida albicans [4]) was 97.

Work on `COc1ccc(C(Cc2ccccc2-n2cccc2)n2ccnc2)cc1` (stereo not given) yielded a Ratio (Candida albicans [4]) of 7.8.

`Fc1ccc(C(c2ccn(-c3ccc(F)cc3)c2)n2ccnc2)cc1` (stereo not given) was tested, and the Ratio (Candida albicans [4]) was 1.4.

`Cn1cc(-c2ccc(Cl)cc2)c(C(c2ccccc2)n2ccnc2)c1` (stereo not given) was tested, and the MIC90 (Candida albicans [14]) was 0.125 µg/mL (≈ 0.359 µM), the MIC50 (Candida albicans [15]) was 0.062 µg/mL (≈ 0.178 µM) and the MIC (Candida albicans [16]) was 0.097 µg/mL (≈ 0.279 µM). The Ratio (Candida albicans [4]) was 0.025.
